In the EternaBench riboswitch data:

Tested on: MS2 coat protein
Test: apparent Kd, MS2 coat protein; higher = weaker binding; RNA-MaP array; FMN 200 µM where present
Summary of the method: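 Green signal from SNAP-549-labelled MS2 coat protein was normalised to red-channel RNA signal and to the median Fmax of control clusters. The protein was titrated from 0.7 or 1.5 nM, doubling to 3 µM, without and then with constant ligand, over designs transcribed by stalled E. coli RNA polymerase on Illumina sequencing-chip clusters, in 100 mM Tris-HCl pH 7.5, 80 mM KCl, 4 mM MgCl2, BSA, DTT, yeast tRNA and Tween-20. The apparent Kd is the median of filtered per-cluster binding-curve fits.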

[1] = designed as: ON switch for flavin mononucleotide, no ligand
[2] = ligand present: flavin mononucleotide, designed as: ON switch for flavin mononucleotide
[3] = designed as: OFF switch for flavin mononucleotide, no ligand
[4] = ligand present: flavin mononucleotide, designed as: OFF switch for flavin mononucleotide

Row | Sequence | apparent Kd [1] [nM] | apparent Kd [2] [nM] | apparent Kd [3] [nM] | apparent Kd [4] [nM]
1 | AAUAAGGUCACAGGAUAUACUACAUCCAAUGCGGUAGAAGGGUGACACUUACUGUGCAGACAUGAGGAUCACCCAUGUAACCAC | 53 | 10.4 | – | –
2 | UUAUUUAUACAAGGAUAUCUAUUGUUAAUUCGACUUACAUGAGGAUCACCCAUGUUUUUAUGUUUAGAGAAGGUGUAUUUUCAG | 90.4 | 51.9 | – | –
3 | GUAGAGUAGUGAGGAUAUACGAGAUCGAUAGAUCGGCGAUCCAAUAAUACAUGAGGAUCACCCAUGUAGAAGGCACUUCUCUAC | – | – | 7.79 | 116
4 | UUCCUACAUGAGGAUCACCCAUGUCAGGAUAUCUCCUCGUCGCCAAUGGGCGACGAAUAGAGAAGGGACAGGAA | – | – | 15 | 16.7
5 | GAGUGGUGGAGAGGAUAUACAUUGUUAUUCACUGUAGAAGGUUCUAACAUGAGGAUCACCCAUGUAGGACUAUUCCUGAGUUUU | 12.4 | 9.82 | – | –
6 | UUGUUAAAUGAAGGAUAUACUUAACAUGAGGAUCACCCAUGUGGUGUUGUGAGUGAGUGAGUUUAGUAGAAGGUCAAUUCUUUU | – | – | 229 | 232
7 | UUCGUGCAGCUUUGCUGUACGCGUACAUGAGGAUCACCCAUGUAGGAUAUGGUAGGCUUUGUUUACUAGAAGGAUAGUGUGAUC | – | – | 140 | 45.8
8 | UCGGAGUAAGUGAGGAUAUGUGCGCCUUUAAGCGUACAGAAGGCACAUGAGGAUCACCCAUGUGAGGCCUGCCA | – | – | 18.9 | 39
9 | UCGGCGCGAGGAUAUGCGGUUCCUGCUUCGGGCCGGAGCGUACAUGAGGAUCACCCAUGUAGAAGGCGCGCCGC | – | – | 14.2 | 14.6
10 | AAUAUGUGAGGAUAUCAGGUGUGCUAGCGUACUGGUACAUCUGAGAAGGCACAUGAGGAUCACCCAUGUAUCUU | – | – | 24.4 | 87.4
11 | CAUUAAUUAAUUAGUUUAUAAAUACAGGAUAUGUUACAUGAGGAUCACCCAUGUUUACAUGGGAUACAGAAGGGUAAAUCAAUA | – | – | 192 | 145
12 | AGAAAACAUGAGGAUCACCCAUGUCAAGCUAAUCAAGGAUAUGGGUCGGGAAAUCCCGCACCAGAAGGUGAAAUGC | 123 | 24.5 | – | –
13 | CCUCCGUAUGAGGAUAUCGUCCAGGAAACUGGACGAGAAGGCAUGACAUGAGGAUCACCCAUGUUAACGUGAUG | – | – | 19.8 | 52.1
14 | GCAAUCGCAUGAGGAUAUGCUCGAGUUUAGAGAGCAGAAGGCAUGUCAUAAGACAUGAGGAUCACCCAUGUAGUUAAAAUGGCA | 39.9 | 9.42 | – | –
15 | AGUACUACAGGAUAUACAUGAGUGAUACUCAUAUCCCUUCUACAUGAGGAUCACCCAUGUAGAAGGGUAGUACA | – | – | 15.2 | 11.7
16 | GUAUUUGGUUAGGAUAUUGACUCGAGAUCGAGAUAAGAAGGAGCCACAUGAGGAUCACCCAUGUCUAUCCAAGA | – | – | 27 | 29.6
17 | GUAGCUAUCGGAGGAUAUUCAUACCGGAAACGGACAUGAGGAUCACCCAUGUGGCGAAAGCCUUUGGAGAAGGCCGAUAGCUAC | 3.56 | 3.33 | – | –
18 | AUGUUACAUGAGGAUCACCCAUGUGAGGAUAUGUGUACCGGUAAAAAAGUGUUUGGCCACAGAAGGCAUUUGGG | – | – | 44.5 | 84.5
19 | AAAAAACAUGAGGAUCACCCAUGUCGAAAGACAUGAGGAUAUGUGUGGAAACCAUACUAUACAGAAGGCAUAAAAA | 37.8 | 371 | – | –
20 | GUGUACAGAGGAUAUACAUGAGCAUGGAAACAUGCAUCUUCACAUGAGGAUCACCCAUGUAGAAGGCUGUACAC | – | – | 227 | 75
21 | CCUCGACAUGAGGAUCACCCAUGUCAGGAUAUUGUGUCUCGGGUUUUUUACCGUUAGGCAAGAAGGGAUGUGUG | – | – | 22.1 | 23.2
22 | ACAUAAAUUCGAGGAUAUCGGUGAAAUAAUUUACGAGAAGGCGAUAAUAGUUAUAAACUUAUAGACAUGAGGAUCACCCAUGUA | 31.6 | 32.4 | – | –
23 | CCAGAUAUGUGAGGAUAUAUAGUGGAAUACACUAUAGAAGGUAUGUGAGAACAUGAGGAUCACCCAUGUCAUUGGUUAUCUGGA | 29.7 | 35.6 | – | –
24 | GGAUGGACCCAGAAGGGCAGAUCCCGAGGAAUUUGAGAUGAGCGGAUAUGUAGGAUAUGGGUGGACAUGAGGAUCACCCAUGUC | 176 | 42.6 | – | –
25 | UUGUAGGAGACAGGAUAUGUACGGAAGGUUCACGUACAUGAGGAUCACCCAUGUCCAGACUUCAGACAGAAGGGUCACCAGGUG | 113 | 17.2 | – | –
26 | CAUUAAUUGAUUAUUGAAUAUUUACAGGAUAUGUAACAUGAGGAUCACCCAUGUAAACAUGGAUUACAGAAGGGUAUUUAUAGA | – | – | 37 | 26.1
27 | GGUGCGUUUGUGAGGAUAUGCUGGUCCUUGGUUCGGCAGAAGGCACAUGAGGAUCACCCAUGUGGUGUCGCUCC | – | – | 41.7 | 139
